MC4R ag barr = MC4R agonists recruiting beta-arrestin, primary screen, cell-based, luminescence, agonist arm of biased-ligand search; Melanocortin receptor 4 (Homo sapiens), P32245; U2OS MC4R beta-arrestin complementation; percent of melanotan II response, DMSO zero; activation, % at 8.9 µM; actives 0.98% (n = 360,000); AID 540308, 2011;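 active = activation above a per-plate cutoff, the mean activation of sample wells on that plate plus 3 SD, cut at about 8% in these data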
iPSC survival up = enhancers of single-cell hiPSC survival, primary screen, ATPlite luminescence; 100% = ROCK inhibitor wells, 0% = DMSO; survival enhancement, % at 20 µM; actives 0.044% (n = 360,000); in the data active = survival enhancement above about 18%;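 note: cells exposed to compounds for 16 hours before the ATP read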
MC4R antagonist = MC4R antagonists of cAMP signaling, primary screen, cell-based, TR-FRET, antagonist arm of biased-ligand search; actives 0.48% (n = 360,000); inhibition, % at 6.5 µM; AID 540295, 2011; Melanocortin receptor 4 (Homo sapiens), P32245; MC4R-expressing cells, MTII-stimulated cAMP, LANCE TR-FRET;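 active = inhibition above its plate's cutoff, the mean of tested wells on that plate plus 3 SD, cut at about 29% in these data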;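 note: 0% = Melanotan II alone and 100% = Melanotan II plus saturating MCL0020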
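System: U2OS cells stably expressing human melanocortin 4 receptor (MC4R). Reagent: Melanotan II challenge after compound preincubation. Doses: 6.5 µM. Times: 30-min compound, 1-h challenge, 1-h detection, room temperature. Measured by: TR-FRET with Eu-cAMP and labeled anti-cAMP, 671 nm. Replicates: singlicate.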
Tb MetRS inh = T. brucei MetRS inhibitors, primary screen, biochemical, luminescence. methionyl-tRNA synthetase (Trypanosoma brucei brucei). purified T. brucei MetRS, ATP depletion, Kinase-Glo luminescence. inhibition, % at 11.9 µM. actives 0.4% (n = 360,000);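 active = inhibition above a per-plate cutoff of the control wells' mean inhibition plus 3 SD, cut at about 5.5% in these data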;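 note: 0% = DMSO wells median and 100% = median of wells with control inhibitor compound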
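Measured by: Kinase-Glo luciferase luminescence reporting remaining unconsumed ATP. Material: purified T. brucei MetRS enzyme. Doses: 11.9 µM compound single dose, 0.9% DMSO. Medium: HEPES buffer containing pyrophosphatase, BSA, spermine, DTT. Times: 15 min preincubation, 2 h reaction, all 25 °C. Reagent: methionine, ATP and bulk E. coli tRNA.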
ABCB6 inh MLPCN = ABCB6 transporter inhibitors, primary screen, K562-ABCB6 cells, flow cytometry, MLPCN library; ATP-binding cassette sub-family B member 6 (Homo sapiens), Q9NP58; fluorescence ratio to DMSO, % at 10 µM; actives 0.19% (n = 360,000); K562-ABCB6 porphyrin accumulation, 1 h; stronger effect = lower value; AID 602162, 2011;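 active = fluorescence ratio to DMSO below 75%, the collection mean minus 3 SD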;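 note: signal is porphyrin accumulated inside mitochondria; 100% equals median channel fluorescence of DMSO control wells; lower ratio means ABCB6 inhibition with less porphyrin fluorescence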
Target sequence (Q9NP58 whole entry, looked up): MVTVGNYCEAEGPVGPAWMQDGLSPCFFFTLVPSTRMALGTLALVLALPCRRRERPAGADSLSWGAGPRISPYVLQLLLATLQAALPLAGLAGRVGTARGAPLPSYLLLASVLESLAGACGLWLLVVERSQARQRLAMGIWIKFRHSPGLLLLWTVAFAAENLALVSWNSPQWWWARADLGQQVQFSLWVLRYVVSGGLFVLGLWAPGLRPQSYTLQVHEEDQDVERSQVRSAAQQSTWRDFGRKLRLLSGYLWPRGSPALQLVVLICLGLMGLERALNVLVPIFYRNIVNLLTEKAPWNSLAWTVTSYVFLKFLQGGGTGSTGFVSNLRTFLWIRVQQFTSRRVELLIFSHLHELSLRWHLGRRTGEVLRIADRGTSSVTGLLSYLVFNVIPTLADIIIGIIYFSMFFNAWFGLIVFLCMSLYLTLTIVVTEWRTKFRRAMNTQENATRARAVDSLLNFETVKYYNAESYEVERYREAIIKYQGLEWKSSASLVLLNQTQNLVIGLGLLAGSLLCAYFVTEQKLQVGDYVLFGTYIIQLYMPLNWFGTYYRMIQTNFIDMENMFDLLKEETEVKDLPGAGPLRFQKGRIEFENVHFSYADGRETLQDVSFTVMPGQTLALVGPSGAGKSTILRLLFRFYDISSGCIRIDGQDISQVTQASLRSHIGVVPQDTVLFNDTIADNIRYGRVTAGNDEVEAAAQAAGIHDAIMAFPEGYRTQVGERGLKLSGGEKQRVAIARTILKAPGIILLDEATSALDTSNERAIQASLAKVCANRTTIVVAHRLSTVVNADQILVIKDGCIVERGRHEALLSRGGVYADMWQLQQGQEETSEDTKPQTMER
Granule exo inh = LAMP-1 surface exposure blockers, TALL-104 cells – cell-based, flow cytometry, MLPCN library, primary screen; TALL-104 LAMP-1 surface exposure; cells stimulated with thapsigargin and PMA; inhibition, % at 10 µM; actives 0.66% (n = 360,000);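 active = inhibition above about 55%, limit read from the data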
Numbers without * were called inactive. Shown are actives, neighbours in structure and some others; about 2.6% of the full set was active somewhere.

`Cc1ccc(/C=N/Nc2cc(C)nc(NCc3ccccc3)n2)cc1` gave MC4R ag barr 1, iPSC survival up 1, MC4R antagonist 0, Tb MetRS inh -1, ABCB6 inh MLPCN 95 and Granule exo inh 88*.
COc1ccccc1NC(=O)C(C)OC(=O)C1COc2ccccc2O1 (stereo unspecified) was read as MC4R ag barr 0, iPSC survival up 0, MC4R antagonist 5, Tb MetRS inh 0, ABCB6 inh MLPCN 96 and Granule exo inh -2.
c1ccc(CNc2nc(-c3ccccc3)nc3ccccc23)cc1 was read as MC4R ag barr 2, iPSC survival up 0, MC4R antagonist -1, Tb MetRS inh 0, ABCB6 inh MLPCN 99 and Granule exo inh 2.
`Cc1csc(NC(=O)Cc2ccccc2Cl)n1` gave MC4R ag barr -1, iPSC survival up 0, MC4R antagonist 6, Tb MetRS inh 0, ABCB6 inh MLPCN 98 and Granule exo inh 3.
For C#CCOCCOCCOCCNc1nc(N2CCN(C(=O)CCCCCCCCCCNC(=O)[C@H](CO)n3cc(CCCSC)nn3)CC2)nc(N2CCN(C(=O)CCCCCCCCCCNC(=O)[C@H](CCCN=C(N)N)n3cc(C[C@@H](C)CC)nn3)CC2)n1 the results were MC4R ag barr 0, iPSC survival up -4, MC4R antagonist 53*, Tb MetRS inh 0, ABCB6 inh MLPCN 87 and Granule exo inh -3.
COC(=O)C1=C(C)NC(C)=C(C(=O)OCC(C)C)C1c1ccccc1[N+](=O)[O-] (stereo unspecified) was read as MC4R ag barr 0, iPSC survival up -2, MC4R antagonist 21, Tb MetRS inh 0, ABCB6 inh MLPCN 98 and Granule exo inh 68*.
Screening COC(=O)C[C@H]1CC[C@H](NC(=O)Nc2ccccc2)[C@@H](CO)O1 returned Tb MetRS inh 0 and Granule exo inh -2.
For Cc1ccc(N2CCN(C(C(=O)Nc3c(C)cccc3C)c3ccccc3OC(F)(F)F)CC2)cc1 (stereo unspecified) the results were Tb MetRS inh 0 and Granule exo inh 5.
`CCOc1ccc2nc(SCC(=O)c3ccc(C)s3)sc2c1` gave MC4R ag barr 2, iPSC survival up 1, MC4R antagonist -1, Tb MetRS inh 0, ABCB6 inh MLPCN 94 and Granule exo inh -2.
Screening CSc1nc(-c2ccc(Cl)cc2)c(C#N)c(=O)[nH]1 returned MC4R ag barr 0, iPSC survival up 0, MC4R antagonist 10, Tb MetRS inh 0, ABCB6 inh MLPCN 105 and Granule exo inh -10.
Cc1nn(C)c(Oc2cccc(Cl)c2)c1C=O was read as MC4R ag barr 0, iPSC survival up 0, MC4R antagonist 0, Tb MetRS inh -1, ABCB6 inh MLPCN 74* and Granule exo inh 3.
For CCOc1ccc(/C=C/C(=O)Nc2ccc(OC)cc2[N+](=O)[O-])cc1 the results were MC4R ag barr 34*, iPSC survival up -2, MC4R antagonist -9, Tb MetRS inh -1, ABCB6 inh MLPCN 94 and Granule exo inh 5.
For CC(C)(C)C(=O)/C=c1\s/c(=C\c2ccc(-c3ccc([N+](=O)[O-])cc3)o2)c(=O)n1CC(=O)NC(N)=O the results were MC4R ag barr 0, iPSC survival up 0, MC4R antagonist 11, Tb MetRS inh -1, ABCB6 inh MLPCN inactive and Granule exo inh 58*.
Screening CC(C)C1C(C#N)=C(N)Oc2n[nH]c(-c3ccc4ccccc4c3)c21 (stereo unspecified) returned MC4R ag barr 9.4*, iPSC survival up -2, MC4R antagonist -14, Tb MetRS inh -1, ABCB6 inh MLPCN 92 and Granule exo inh 8.
For Cc1cc(Cl)n2nc(C)c(-c3ccc(Cl)cc3)c2n1 the results were MC4R ag barr -4, iPSC survival up 21*, MC4R antagonist 27, Tb MetRS inh 0, ABCB6 inh MLPCN 94 and Granule exo inh 1.
Screening CCOC(=O)c1cc(C#N)c(NCc2ccccc2)nc1C returned MC4R ag barr 8.8*, iPSC survival up 2, MC4R antagonist -7, Tb MetRS inh 0, ABCB6 inh MLPCN 102 and Granule exo inh -1.
`CCCCCC1CC(=O)NC1(C(=O)OCC)C(=O)OCC` (stereo unspecified) gave MC4R ag barr -1, iPSC survival up 0, MC4R antagonist -3, Tb MetRS inh 0, ABCB6 inh MLPCN 98 and Granule exo inh 21.
`O=C(COC(=O)CC1SC(N2CCCC2)=NC1=O)Nc1ccc(Br)cc1` (stereo unspecified) gave MC4R ag barr 3, iPSC survival up 0, MC4R antagonist 20, Tb MetRS inh 0, ABCB6 inh MLPCN 96 and Granule exo inh inconclusive.
For O=C(CCC(=O)OCc1ccc(C(=O)Oc2ccc(Cl)cc2)cc1)Nc1ccccc1 the results were MC4R ag barr 9.6*, iPSC survival up 0, MC4R antagonist 1, Tb MetRS inh -1, ABCB6 inh MLPCN 105 and Granule exo inh 1.
`COc1cc(N(C)C)ccc1C=c1c2ccccc2n2c1cc(-c1ccccc1)[n+]2C` gave MC4R ag barr -5, iPSC survival up -3, MC4R antagonist -23, Tb MetRS inh 0, ABCB6 inh MLPCN inactive and Granule exo inh 100*.
COc1ccc(N(C(=O)c2ccco2)C(C(=O)NC2CCCC2)c2cccs2)c(OC)c1 (stereo unspecified) was read as MC4R ag barr 0, iPSC survival up 0, MC4R antagonist 27, Tb MetRS inh 0, ABCB6 inh MLPCN 99 and Granule exo inh 34.
`O=[N+]([O-])c1cc(Cl)ccc1N1CCCCC1` gave MC4R ag barr -1, iPSC survival up -4, MC4R antagonist 3, Tb MetRS inh 0, ABCB6 inh MLPCN 94 and Granule exo inh 2.
C=CCn1c(Sc2nnc(C)s2)nc2c1c(=O)[nH]c(=O)n2C was read as MC4R ag barr -1, iPSC survival up -2, MC4R antagonist -11, Tb MetRS inh 0, ABCB6 inh MLPCN 68* and Granule exo inh 1.
COc1ccc(-c2nc(C#N)c(N3CCc4ccccc4C3)o2)cc1OC was read as MC4R ag barr 12*, iPSC survival up -1, MC4R antagonist 2, Tb MetRS inh -1, ABCB6 inh MLPCN 76 and Granule exo inh -6.
